Test results published in ChEMBL document CHEMBL4513216, “Probing the Open Global Health Chemical Diversity Library for Multistage-Active Starting Points for Next-Generation Antimalarials” (ACS Infect Dis, 2020).

Experiment: Toxicity liver stage against HepG2, at 10uM
Format: cell-based
Set-up: test concentration 10 uM, cell line HepG2-A16-CD81EGFP
Settings: human, HepG2-A16-CD81EGFP cells; read-out: INHIBITION
Method in brief: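 Uninfected HepG2-A16-CD81EGFP cells, 3 × 10^3 per well, 1536-well, plated on prespotted compound at 10 μM final, parasite-free screening media added to match infected plates; puromycin 10 μM positive, DMSO 0.5% negative; run in parallel with 48 h PbLuc assay at 37 °C, 5% CO2; viability by CellTiter-Glo luminescence, normalized to controls.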

| Structure (SMILES) | cytotoxicity at 10 µM [%] |
| --- | --- |
| Cn1cnc2nc3n(c2c1=O)CCC3 | -0.409 |
| O=C1CO[C@H]2CN(S(=O)(=O)c3ccccc3)C[C@H]2N1CC1CCCCC1 | 3.36 |
| N#Cc1ccc(C(=O)N2CCOC[C@H](Oc3cnccn3)C2)cc1 | 5.88 |
| Nc1ncncc1-c1noc([C@@H]2CCCN2CC2CC2)n1 | -1.18 |
| CCc1nnc(SCc2cc(=O)n3c4c(sc3n2)CCCC4)[nH]1 | -3.91 |
| CCOC(=O)[C@@H]1[C@@H](O)C(=O)N(C)C12CCN(C(=O)c1ccco1)CC2 | -2.36 |
| COCCOC(=O)N1CC2=CC(C)(C)COc3ccc(OC)c(c32)C1 | 1.22 |
| NC(=O)Cn1c(CO)cnc1SCc1ccccc1Cl | 0.252 |
| CCCNC(=O)Cn1cc(OC)c(=O)cc1CSc1nc(C)cc(C)n1 | 4.46 |
| Cc1noc(CNC(=O)CN(C)c2nc3ccccc3s2)n1 | -2.43 |
| O=C(CN1CCC(c2nnc(C(F)(F)F)o2)CC1)NCc1ccccc1 | 2.51 |
| O=C1CCC2(CCCN(C(=O)c3cnccn3)CC2)N1 (configuration not stated) | -2.66 |
| O=C1CO[C@@H]2CN(C(=O)CCc3ccccc3)C[C@H]2N1 | 6.06 |
| COCCC(=O)N1CCCC2(CCN(c3ccccc3)C2=O)C1 (configuration not stated) | -1.66 |
| CN1C(=O)C2(CCN(S(=O)(=O)C3CC3)CC2)c2ccccc21 | -5.27 |
| CCOCC1CN(C(=O)N(C)C)Cc2nnn(CC3CC3)c21 (configuration not stated) | -6.26 |
| COc1cccc(CC(=O)N2CC[C@H]3[C@@H]2CCC(=O)N3C)c1 | -4.57 |
| O=C(Nc1ccccc1)N1C[C@@H]2OCCN(C(=O)c3ccco3)[C@@H]2C1 | -150 |
| Cc1cnc(C(=O)N2CCc3ncnc(-c4cnn(C)c4)c3CC2)cn1 | 0.588 |
| CC(C)c1ccc(S(=O)(=O)N2CCCC3(CCCN3S(C)(=O)=O)C2)cc1 (configuration not stated) | -0.96 |
| O=C(C1CC1)N1CCC2(COCc3cnc(NCc4ccco4)nc32)C1 (configuration not stated) | -1.08 |
| O=c1cccnn1CC1CN(c2ncc(F)cn2)Cc2nccn2C1 (configuration not stated) | 4.65 |
| COc1ccc(CN2C[C@@H]3CCCO[C@@H]3[C@H](NC(=O)CC3CC3)C2)cc1 | 25.3 |

| Structure (SMILES) | cytotoxicity at 10 µM [%] |
| --- | --- |
| O=C(c1ccsc1)N1C[C@H]2CN(Cc3cccc(F)c3)C(=O)[C@H]2C1 | 0.98 |
| COCC1COCCC12CCN(C(=O)Cc1cccc(OC)c1)CC2 (configuration not stated) | -2.56 |
| O=c1cc(Cn2ccnc2)nc2n1CCCN(Cc1ccc(F)cc1)C2 | 7.17 |
| CSc1nc2ncc3c(=O)n(C)ccc3n2n1 | -11.6 |
| Cc1nnc([C@H]2CC[C@@H]3[C@@H](CCN3Cc3c(C)noc3C)O2)o1 | -2.26 |
| Cc1ccc2nnc(C(=O)NCC3CCCC3)nc2c1 | 6.47 |
| Cc1nn(C(C)C)c2cn(CC(=O)NC3CCSCC3)nc12 | -2.72 |
| CCc1ccccc1Nc1noc2c1CN(C(=O)c1ccn(C)n1)CC2 | 0.295 |
| COCC(=O)N(C)Cc1nc(N(C)C)ncc1-c1ccncc1 | 2.42 |
| CC(C)N1CCCC(Cc2nccnc2Cl)C1 (configuration not stated) | -3.22 |
| O=C(CCOc1ccccc1F)NC1CCCN(c2ccccn2)C1 (configuration not stated) | -5.67 |
| CC[C@@H](Cn1ncc2ccccc2c1=O)NC(=O)c1cnccn1 | 6.4 |
| O=C(Cc1cccnc1)N1CC(Cc2nccc3cc[nH]c23)C1 | 4.87 |
| CCC(CC)N1CCC(c2[nH]ncc2S(C)(=O)=O)C1 (configuration not stated) | -3.51 |
| Cc1cccc(N2CCCC2c2nc(C)ncc2CN(C)C)n1 (configuration not stated) | -2.17 |
| CC(C)(C)c1nnc2n1C(C(=O)N1CCOCC1)CC2 (configuration not stated) | 1.52 |
| CC(=O)N(C)Cc1cccc(NC(=O)c2cnn(C)c2C)c1 | 3.5 |
| CS(=O)(=O)NCCN1CCSCC1c1ccc(Cl)cc1 (configuration not stated) | -3.7 |
| CC(C)(NS(C)(=O)=O)C(=O)NCc1cccc(Br)c1 | -2.42 |
| CC(Cc1ccco1)NS(=O)(=O)N1CCCCCC1 (configuration not stated) | 2.29 |
| CCC(C)(C)C(=O)Nc1ccc2ccn(CC(=O)NC)c2c1 | 4.19 |
| Cc1nc(C)n(CC2CCCN2c2ncnc3sccc23)n1 (configuration not stated) | -1.09 |
| CCN(Cc1ccco1)C(=O)NCC(C)N1CCc2sccc2C1 (configuration not stated) | 9.08 |

| Structure (SMILES) | cytotoxicity at 10 µM [%] |
| --- | --- |
| Cn1ccnc1CCNS(=O)(=O)c1cccc(Br)c1 | 4.95 |
| CC(C)CC(NC(=O)c1cnn(C)c1)C(=O)Nc1cc[nH]n1 (configuration not stated) | -3.38 |
| OC(CNCCn1cccn1)COc1ccc(Br)cc1 (configuration not stated) | -8.03 |
| COc1ccc(CNC(=O)NC2CCN(c3ccccc3)C2=O)cc1 (configuration not stated) | -2.98 |
| CS(=O)(=O)CCOc1nc(-c2ccccc2Cl)no1 | -11.2 |
| CCn1nc2c(cc1=O)CN(Cc1nc(C)c3ccccc3n1)CC2 | -9.35 |
| COCc1csc(NC(=O)NCc2ccccn2)n1 | 11.3 |
| CCc1nc(CN(C)C(=O)NCc2cccc(NC(C)=O)c2)cs1 | -3.71 |
| Cn1cnc2c1CCN(CC(=O)N(Cc1ccccc1F)C1CC1)C2 | 4.91 |
| CCCc1nc(CNc2cccc(C(=O)N3CCCC(O)C3)c2)no1 (configuration not stated) | -5.35 |
| O=C(NCCn1ccnc1)c1csc(Br)c1 | 13 |
| CCC(=O)NCC(=O)NCC1(c2c(F)cccc2F)CCCC1 | -0.147 |
| Cc1cc(CNC(=O)Cc2cccs2)ccc1S(C)(=O)=O | -2.74 |
| Cc1cccc(OCCNC(=O)C(C)S(=O)(=O)C2CCCC2)c1 (configuration not stated) | 6.72 |
| Cc1cc(OC(F)F)c(C(=O)N2CCN(C3CC3)CC2)s1 | 9.05 |
| CN(CCNS(C)(=O)=O)CC(c1cccs1)N1CCOCC1 (configuration not stated) | -3.43 |
| CC(C)c1ccc(C(=O)O)cc1S(=O)(=O)Nc1ccc(=O)n(C)c1 | -13.1 |
| Cn1ccc(C(=O)NCCOc2ccc3c(c2)OCO3)cc1=O | 5.97 |
| COc1cc(F)c(S(=O)(=O)Nc2cnc(O)cc2C)cc1OC | 5.66 |
| COCCNC(=O)Cn1cc(NC(=O)c2cccc(Cl)c2Cl)cn1 | -7.04 |
| CCc1cnc(NC(=O)NC2CCN(C)CC2)s1 | -5.66 |
| Cn1ncnc1NS(=O)(=O)c1ccc(F)cc1 | 7.66 |
| CC(C)N1Cc2cccc(NCC(=O)N(C)C)c2C1 | 6.05 |

| Structure (SMILES) | cytotoxicity at 10 µM [%] |
| --- | --- |
| CC(C)CCC(C)NC(=O)Nc1ccccn1 (configuration not stated) | 5.28 |
| Cc1cccc(CNC(CN2CCN(C)CC2)c2ccccc2)c1 (configuration not stated) | -3.61 |
| Cc1cc(NC(=O)CCc2ccsc2)n(C)n1 | 17.8 |
| COc1ccc(NC(=O)CNc2ccc(Br)cc2F)cc1 | 0.795 |
| CC(O)CN1CCN(C(=O)c2cc3ccccc3c(=O)[nH]2)CC1 (configuration not stated) | -2.64 |
| Cc1nccc([C@H]2C[C@@H]3CCN(C(=O)c4c(C)noc4C)C[C@H]3O2)n1 | -83.3 |
| Fc1ccc(-c2cc(NCCC3CCOC3)n3nccc3n2)cc1 (configuration not stated) | 2.8 |
| CCn1c(Cn2cncn2)nnc1C1CCN(C2CCNCC2)CC1 | -0.0807 |
| CC(C)[C@H]1COC(=O)N1Cc1noc(-c2ccccc2)n1 | 5.01 |
| O=C(CC1=CSC2=NCCCN12)N1CCCCCC1c1ccco1 (configuration not stated) | 10 |
| O=C(N[C@@H]1CCNC[C@H]1O)c1cc(F)cc(Cl)c1 | -3.12 |
| CCc1cnc(N)nc1N1CCCC2(CCOCC2)C1 | -135 |
| Cc1nc2c(c(=O)n1C)CN(C(=O)C1CCCN(C(=O)N(C)C)C1)C2 (configuration not stated) | -5.18 |
| CC(C)c1nccc(CN2CCCC(O)(CN(C)C)CC2)n1 (configuration not stated) | -2.01 |
| Cn1c(-c2ccccc2Cl)nc2cc(C(=O)NCC3(C)COC3)cnc21 | 1.59 |
| COCc1ccc(C(=O)N2CCC(Oc3ccccc3OC)CC2)s1 | 5.79 |
| C=C(C)COc1cccc(C(=O)N(C)Cc2cc(CC)no2)c1 | -3.42 |
| COc1ccc2[nH]c(=O)c(CN(C)C(C)c3ccccn3)cc2c1 (configuration not stated) | 2.76 |
| c1nc(CCNc2nc(C3CC3)nc3c2CCNCC3)c[nH]1 | -130 |
| CCn1ncnc1C(C)NC(=O)C1CCN(Cc2ccco2)CC1 (configuration not stated) | -133 |
| CCc1nc(N2CCN(c3ncccn3)CC2)c2cnn(C)c2n1 | -1.04 |
| Cc1noc(C)c1CN(C)C(=O)c1n[nH]c(N)c1-c1ccccc1 | -7.46 |
| Cn1ncc2c(N3CCC3)nc(-c3ccncc3)nc21 | 11.8 |

| Structure (SMILES) | cytotoxicity at 10 µM [%] |
| --- | --- |
| CN(C)c1ccc(CC(=O)N[C@@H]2CCNC[C@H]2O)cc1 | -7.82 |
| CCCNC(=O)NC(=O)CN1C=Nc2ccccc2S1(=O)=O | -3.12 |
| O=C(CCn1cncn1)NC1CCc2nccn2C1 (configuration not stated) | -4.39 |
| COc1cc(CNCCc2cnn(C)c2)cc2c1OCO2 | -9.3 |
| CN(C(=O)NCc1ccncc1)C1CCCN(c2ccccc2)C1=O (configuration not stated) | -8.86 |
| Cc1ccc(NC2CCN(C(=O)Cc3c(C)nn(C)c3C)CC2)nn1 | -11.9 |
| CC(C)(C)c1cc(NC(=O)CN2CCn3c(nnc3C3CC3)C2)on1 | -4.1 |
| OC(COCc1ccc(Cl)cc1)CN1CC(n2cccn2)C1 (configuration not stated) | -6.25 |
| COc1ccc(CCN2CCC(N3CCN(C)C3=O)CC2)cc1 | -6.64 |
| O=C(NCCCn1ccnc1)N1CCCC1c1cccs1 (configuration not stated) | -8.31 |
| CCn1ccnc1CN1CCN(CC(=O)NC(=O)NC2CC2)CC1 | -3.3 |
| COc1cc(CN)c(OC)c2c1OCO2 | -1.29 |
| CC(C)n1cnc2c(N3CCCC3)nc(C3CCNCC3)cc21 | -3.03 |
| Cn1cc(CN2CCCC3(CCCN3S(C)(=O)=O)C2)cn1 (configuration not stated) | 2.08 |
| Cc1cncc(C(=O)N2CCC3(CC2)NC(=O)CC3c2ccccc2)c1 (configuration not stated) | -78.1 |
| COc1cc(CNC(C)Cn2cccn2)cc(Cl)c1OC (configuration not stated) | -1.14 |
| O=C(O)CN1CCC(F)(F)C2(CCN(c3ccccn3)C2)C1 (configuration not stated) | 1.78 |
| Cn1cc2c(n1)C(CNCC1CCOCC1)OCC2 (configuration not stated) | 6.86 |
| CN(C)CCN1C(=O)CCCC12CCCN(Cc1cccs1)C2 (configuration not stated) | 0.199 |
| Cc1cccc(CN2CCC3(CCCN(C(=O)c4ccoc4)C3)C2=O)n1 (configuration not stated) | 3.19 |
